Results: ChEMBL document CHEMBL1135552, “Synthesis and biological activities of cyclic lanthionine enkephalin analogues: delta-opioid receptor selective ligands” (J Med Chem, 2002)

Experiments:
[1] = biological target: T1, Delta-type opioid receptor (Homo sapiens, UniProt P41143); experiment: Inhibition of binding of [3H]diprenorphine to cloned human Opioid receptor delta 1 expressed in CHO cell membrane;Range is in between (0.62-0.65); assay type: cell-based
[2] = biological target: T2, Delta-type opioid receptor (Mus musculus, UniProt P32300); experiment: Ability to inhibit electrically evoked contractions of isolated muscle preparations of mouse vas deferens (MVD, delta receptor); assay type: functional
How it was run: (§1)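 Electrically evoked contractions of isolated guinea pig ileum (GPI) or mouse vas deferens (MVD) preparations. A log dose-response curve for [Leu5]-enkephalin was run as standard on each ileum and vas preparation. IC50 values were normalised to that standard.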

[3] = biological target: Mu-type opioid receptor (Cavia porcellus, UniProt P97266); experiment: Ability to inhibit electrically evoked contractions of isolated muscle preparations of guinea pig ileum (GPI, mu receptor); assay type: functional, tissue-based; how it was run: as §1
[4] = species: Rattus norvegicus; experiment: Dosage necessary to produce half maximal effect; Range is in between (0.0010-0.0034); assay type: functional
[5] = biological target: T3, Kappa-type opioid receptor (Homo sapiens, UniProt P41145); experiment: Inhibition of binding of [3H]diprenorphine to cloned human Opioid receptor kappa 1 expressed in CHO cell membrane; range is in between (4700-8500); assay type: cell-based
How it was run: (§2)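 Membranes from CHO cells expressing cloned human µ, δ or κ receptors in Tris-HCl pH 7.8 buffer with EGTA, MgCl2 and protease inhibitors. 50-100 µg protein with 0.4 nM (final) [3H]-diprenorphine, 60 min, room temperature. Filtered on PEI/BSA-treated GF/B filters, counted by scintillation. Nonspecific binding with 10 µM naloxone. Four-parameter one-site fit; Ki by Cheng-Prusoff.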

[6] = biological target: T4, Mu-type opioid receptor (Homo sapiens, UniProt P35372); experiment: Inhibition of binding of [3H]diprenorphine to cloned human Opioid receptor mu 1 expressed in CHO cell membrane;Range is in between (1.3-3.7); assay type: cell-based
[7] = biological target: T1, Delta-type opioid receptor; experiment: Inhibition of binding of [3H]diprenorphine to cloned human Opioid receptor delta 1 expressed in CHO cell membrane;Range is between (0.66-0.95); assay type: cell-based; how it was run: as §2
[8] = biological target: T2, Delta-type opioid receptor; experiment: Ability to inhibit electrically evoked contractions of isolated muscle preparations of mouse vas deference (MVD, delta receptor); assay type: functional; how it was run: as §1
[9] = biological target: T4, Mu-type opioid receptor; experiment: Inhibition of binding of [3H]diprenorphine to cloned human Opioid receptor mu 1 expressed in CHO cell membrane;Range is in between (110-150); assay type: cell-based; how it was run: as §2
[10] = species: Rattus norvegicus; experiment: Dosage necessary to produce half maximal effect; Range is in between (0.04-0.33); assay type: functional
[11] = biological target: T3, Kappa-type opioid receptor; experiment: Inhibition of binding of [3H]diprenorphine to cloned human Opioid receptor kappa 1 expressed in CHO cell membrane; assay type: cell-based
[12] = species: Rattus norvegicus; experiment: Dosage necessary to produce half maximal effect; Range is in between (10-24); assay type: functional
[13] = biological target: T3, Kappa-type opioid receptor; experiment: Inhibition of binding of [3H]diprenorphine to cloned human Opioid receptor kappa 1 expressed in CHO cell membrane;Range is in between (1400-1900); assay type: cell-based; how it was run: as §2
[14] = biological target: T1, Delta-type opioid receptor; experiment: Inhibition of binding of [3H]diprenorphine to cloned human Opioid receptor delta 1 expressed in CHO cell membrane;Range is between (1.7-2.3); assay type: cell-based
[15] = biological target: T4, Mu-type opioid receptor; experiment: Inhibition of binding of [3H]diprenorphine to cloned human Opioid receptor mu 1 expressed in CHO cell membrane;Range is in between (1.8-2.2); assay type: cell-based
[16] = species: Rattus norvegicus; experiment: Dosage necessary to produce half maximal effect; Range is in between (0.0010-0.0024); assay type: functional
[17] = species: Rattus norvegicus; experiment: Dosage necessary to produce half maximal effect; Range is in between (98-163); assay type: functional
[18] = biological target: T4, Mu-type opioid receptor; experiment: Inhibition of binding of [3H]diprenorphine to cloned human Opioid receptor mu 1 expressed in CHO cell membrane;Range is in between (580-680); assay type: cell-based; how it was run: as §2
[19] = biological target: T1, Delta-type opioid receptor; experiment: Inhibition of binding of [3H]diprenorphine to cloned human Opioid receptor delta 1 expressed in CHO cell membrane;Range is between (0.35-2.5); assay type: cell-based; how it was run: as §2
[20] = species: Rattus norvegicus; experiment: Dosage necessary to produce half maximal effect; Range is in between (0.017-0.41); assay type: functional

T3 sequence (P41145 whole entry): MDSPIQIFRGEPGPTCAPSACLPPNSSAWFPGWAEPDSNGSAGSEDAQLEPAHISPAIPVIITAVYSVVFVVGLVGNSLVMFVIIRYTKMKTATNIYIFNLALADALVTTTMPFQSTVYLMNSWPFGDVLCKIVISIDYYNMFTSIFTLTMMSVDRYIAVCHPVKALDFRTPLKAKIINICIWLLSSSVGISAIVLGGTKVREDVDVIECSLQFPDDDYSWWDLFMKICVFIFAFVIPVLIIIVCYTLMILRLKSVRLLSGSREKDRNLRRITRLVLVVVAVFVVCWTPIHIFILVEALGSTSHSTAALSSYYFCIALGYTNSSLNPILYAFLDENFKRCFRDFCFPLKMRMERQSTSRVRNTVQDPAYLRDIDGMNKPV
T4 sequence (P35372 whole entry): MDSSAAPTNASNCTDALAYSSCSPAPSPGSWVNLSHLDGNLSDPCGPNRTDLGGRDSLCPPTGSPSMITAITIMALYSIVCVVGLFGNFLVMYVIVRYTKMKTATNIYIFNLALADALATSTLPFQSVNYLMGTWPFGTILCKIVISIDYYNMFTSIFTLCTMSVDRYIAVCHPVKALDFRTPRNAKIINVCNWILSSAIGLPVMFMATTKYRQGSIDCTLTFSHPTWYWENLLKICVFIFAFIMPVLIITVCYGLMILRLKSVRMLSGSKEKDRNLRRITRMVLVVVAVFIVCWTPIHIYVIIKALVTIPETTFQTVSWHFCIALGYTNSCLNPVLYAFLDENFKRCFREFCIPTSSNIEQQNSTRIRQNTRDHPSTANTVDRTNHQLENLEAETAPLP
T2 sequence (P32300 whole entry): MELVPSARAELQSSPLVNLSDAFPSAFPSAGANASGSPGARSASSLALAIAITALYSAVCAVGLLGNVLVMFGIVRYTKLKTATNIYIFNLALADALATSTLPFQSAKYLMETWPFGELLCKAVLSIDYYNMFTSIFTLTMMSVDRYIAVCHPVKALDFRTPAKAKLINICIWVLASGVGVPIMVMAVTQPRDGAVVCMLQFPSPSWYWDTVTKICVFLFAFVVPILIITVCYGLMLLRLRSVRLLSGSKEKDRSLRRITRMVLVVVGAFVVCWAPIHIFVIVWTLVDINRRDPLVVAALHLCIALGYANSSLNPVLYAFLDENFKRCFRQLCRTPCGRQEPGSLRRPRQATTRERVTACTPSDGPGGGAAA
Chain of Mu-type opioid receptor (Cavia porcellus, UniProt P97266) (P97266 whole entry): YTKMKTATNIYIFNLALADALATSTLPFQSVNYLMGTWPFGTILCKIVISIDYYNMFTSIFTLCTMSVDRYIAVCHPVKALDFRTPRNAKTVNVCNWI
T1 sequence (P41143 whole entry): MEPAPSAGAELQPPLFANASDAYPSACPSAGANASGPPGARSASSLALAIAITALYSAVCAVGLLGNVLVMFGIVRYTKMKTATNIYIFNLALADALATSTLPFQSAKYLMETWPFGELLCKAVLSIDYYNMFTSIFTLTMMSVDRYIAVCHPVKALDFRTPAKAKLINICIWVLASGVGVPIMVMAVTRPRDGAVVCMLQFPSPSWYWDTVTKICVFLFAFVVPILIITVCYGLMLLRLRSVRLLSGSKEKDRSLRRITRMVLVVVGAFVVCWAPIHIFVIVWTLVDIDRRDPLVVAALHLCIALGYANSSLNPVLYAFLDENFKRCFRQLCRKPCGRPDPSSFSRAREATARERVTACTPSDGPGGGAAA

SMILES: N[C@@H](Cc1ccc(O)cc1)C(=O)N[C@@H]1CSC[C@@H](C(=O)O)NC(=O)[C@H](Cc2ccccc2)NC(=O)CNC1=O
- Ki [1]: 0.63 nM
- IC50 [2]: 0.35 nM
- IC50 [3]: 1.06 nM
- ED50 [4]: 0.0018 nM
- Ki [5]: 6400 nM
- Ki [6]: 2.3 nM

SMILES: CC1(C)SC[C@@H](C(=O)O)NC(=O)[C@H](Cc2ccccc2)NC(=O)CNC(=O)[C@@H]1NC(=O)[C@@H](N)Cc1ccc(O)cc1
- Ki [7]: 0.79 nM
- IC50 [8]: 0.26 nM
- Ki [9]: 130 nM
- IC50 [3]: 82 nM
- ED50 [10]: 0.12 nM
- Ki [11]: > 1000 nM

SMILES: CN1CC[C@]23c4c5ccc(O)c4O[C@H]2[C@@H](O)C=C[C@H]3[C@H]1C5 [MORPHINE]
- ED50 [12]: 15 nM

SMILES: N[C@@H](Cc1ccc(O)cc1)C(=O)N[C@@H]1CSC[C@H](C(=O)O)NC(=O)[C@H](Cc2ccccc2)NC(=O)CNC1=O
- Ki [13]: 1600 nM
- IC50 [2]: 1.58 nM
- IC50 [3]: 0.56 nM
- Ki [14]: 2 nM
- Ki [15]: 2 nM
- ED50 [16]: 0.0015 nM

SMILES: CC1(C)SSC(C)(C)[C@@H](NC(=O)[C@@H](N)Cc2ccc(O)cc2)C(=O)NCC(=O)N[C@@H](Cc2ccccc2)C(=O)N[C@H]1C(=O)O
- ED50 [17]: 130 nM

SMILES: CC1(C)SC[C@H](C(=O)O)NC(=O)[C@H](Cc2ccccc2)NC(=O)CNC(=O)[C@@H]1NC(=O)[C@@H](N)Cc1ccc(O)cc1
- IC50 [8]: 2.33 nM
- Ki [18]: 630 nM
- IC50 [3]: 730 nM
- Ki [19]: 0.93 nM
- ED50 [20]: 0.26 nM
- Ki [11]: > 10000 nM
